Assay results: ChEMBL document CHEMBL1142004, “Dipeptidyl aspartyl fluoromethylketones as potent caspase inhibitors: peptidomimetic replacement of the P2 alpha-amino acid by a alpha-hydroxy acid” (Bioorg Med Chem Lett, 2005)

Key:
HeLa = experiment: Concentration tested for 50% of TNF- alpha induce HeLa cell protection was determined; type: functional, cell-based; settings: Homo sapiens
How it was run: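 HeLa cells were treated with TNF-α to induce apoptosis, with inhibitor present. Viability was quantified by calcein AM uptake. The value is the inhibitor concentration giving 50% cell protection.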

[1] = Inhibitory concentration against Coagulation factor X
How it was run: (§1)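 Isolated-enzyme inhibition assays (calpain-1, cathepsin B, factor Xa) tested inhibitor at concentrations up to 100,000 nM. The read-out was IC50.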

[2] = biological target: T1, Calpain-1 catalytic subunit (Homo sapiens, UniProt P07384); experiment: Inhibitory concentration against Calpain 1; how it was run: as §1
T1 sequence (P07384 whole entry): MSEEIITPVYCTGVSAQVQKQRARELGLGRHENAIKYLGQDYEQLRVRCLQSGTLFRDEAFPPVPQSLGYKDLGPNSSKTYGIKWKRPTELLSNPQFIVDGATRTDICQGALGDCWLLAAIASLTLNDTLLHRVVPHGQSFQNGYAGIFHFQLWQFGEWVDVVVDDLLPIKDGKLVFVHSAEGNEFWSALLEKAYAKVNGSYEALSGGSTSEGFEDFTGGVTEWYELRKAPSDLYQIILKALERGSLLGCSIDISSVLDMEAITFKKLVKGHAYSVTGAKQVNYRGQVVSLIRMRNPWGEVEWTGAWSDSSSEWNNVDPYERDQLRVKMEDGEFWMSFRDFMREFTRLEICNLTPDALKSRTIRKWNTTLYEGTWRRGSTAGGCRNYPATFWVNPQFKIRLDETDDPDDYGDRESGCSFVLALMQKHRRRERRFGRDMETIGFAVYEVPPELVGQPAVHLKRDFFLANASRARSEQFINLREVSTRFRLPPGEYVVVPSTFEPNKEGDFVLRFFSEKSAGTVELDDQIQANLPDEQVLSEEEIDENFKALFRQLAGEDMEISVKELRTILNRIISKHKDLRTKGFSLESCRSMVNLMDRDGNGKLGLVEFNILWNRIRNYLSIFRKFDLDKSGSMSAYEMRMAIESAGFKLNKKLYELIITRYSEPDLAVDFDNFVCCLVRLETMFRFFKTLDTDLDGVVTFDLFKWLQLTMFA

Mus musculus [3] = experiment: Survival of mice with 1 mg/kg of compound treatment after induction of apoptosis by anti-Fas antibody at 24 hr (n=6); type: functional
How it was run: (§2)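 Mice received an IV injection of anti-Fas monoclonal antibody; untreated controls received 8 µg. Five minutes later they received an IV dose of inhibitor in an aqueous vehicle containing 50 mM Tris–HCl, or vehicle alone. Six mice per group. Survivors were counted at 1, 3, 6 and 24 h and at 3 days, when the experiment ended, and reported as a percentage of each group.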

Mus musculus [4] = experiment: Survival of mice with 0 mg/kg of compound treatment after induction of apoptosis by anti-Fas antibody at 6 hr (n=6); type: functional; how it was run: as §2
Mus musculus [5] = experiment: Survival of mice with 10 mg/kg of compound treatment after induction of apoptosis by anti-Fas antibody at 3 hr (n=6); type: functional; how it was run: as §2
Mus musculus [6] = experiment: Survival of mice with 0.25 mg/kg of compound treatment after induction of apoptosis by anti-Fas antibody at 1 hr (n=6); type: functional; how it was run: as §2
Mus musculus [7] = experiment: Survival of mice with 1 mg/kg of compound treatment after induction of apoptosis by anti-Fas antibody at 3 hr (n=6); type: functional; how it was run: as §2
Mus musculus [8] = experiment: Survival of mice with 1 mg/kg of compound treatment after induction of apoptosis by anti-Fas antibody at 6 hr (n=6); type: functional; how it was run: as §2
Caspase-9 = biological target: T2, Caspase-9 (Homo sapiens, UniProt P55211); experiment: Inhibitory concentration against Caspase-9
T2 sequence (P55211 whole entry): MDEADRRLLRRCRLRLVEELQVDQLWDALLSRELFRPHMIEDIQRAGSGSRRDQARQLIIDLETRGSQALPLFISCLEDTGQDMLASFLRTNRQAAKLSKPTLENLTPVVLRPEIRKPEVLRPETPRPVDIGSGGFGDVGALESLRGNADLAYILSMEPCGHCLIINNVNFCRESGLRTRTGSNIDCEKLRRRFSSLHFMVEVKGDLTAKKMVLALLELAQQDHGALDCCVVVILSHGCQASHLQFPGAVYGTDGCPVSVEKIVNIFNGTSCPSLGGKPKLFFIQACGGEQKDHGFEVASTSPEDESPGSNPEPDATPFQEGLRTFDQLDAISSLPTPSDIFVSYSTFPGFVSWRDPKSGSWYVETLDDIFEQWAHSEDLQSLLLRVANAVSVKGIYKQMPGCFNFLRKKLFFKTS

Mus musculus [9] = experiment: Survival of mice with 10 mg/kg of compound treatment after induction of apoptosis by anti-Fas antibody at 3 days(n=6); type: functional; settings: 72 h; how it was run: as §2
Mus musculus [10] = experiment: Survival of mice with 0.25 mg/kg of compound treatment after induction of apoptosis by anti-Fas antibody at 3 days(n=6); type: functional; settings: 72 h; how it was run: as §2
Mus musculus [11] = experiment: Survival of mice with 0.25 mg/kg of compound treatment after induction of apoptosis by anti-Fas antibody at 24 hr (n=6); type: functional; how it was run: as §2
Mus musculus [12] = experiment: Survival of mice with 10 mg/kg of compound treatment after induction of apoptosis by anti-Fas antibody at 6 hr (n=6); type: functional; how it was run: as §2
Caspase-3 = biological target: T3, Caspase-3 (Homo sapiens, UniProt P42574); experiment: Inhibitory concentration against human caspase-3
T3 sequence (P42574 whole entry): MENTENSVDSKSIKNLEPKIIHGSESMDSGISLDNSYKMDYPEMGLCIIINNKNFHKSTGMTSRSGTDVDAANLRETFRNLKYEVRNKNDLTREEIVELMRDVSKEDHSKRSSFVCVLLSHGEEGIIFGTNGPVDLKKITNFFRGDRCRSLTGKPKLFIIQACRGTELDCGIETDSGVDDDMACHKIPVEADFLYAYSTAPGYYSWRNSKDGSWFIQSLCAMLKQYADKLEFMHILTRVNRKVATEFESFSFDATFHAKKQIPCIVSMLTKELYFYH

Mus musculus [13] = experiment: Survival of mice with 10 mg/kg of compound treatment after induction of apoptosis by anti-Fas antibody at 1 hr (n=6); type: functional; how it was run: as §2
[14] = Inhibitory concentration against Caspase-1
Mus musculus [15] = experiment: Survival of mice with 0.25 mg/kg of compound treatment after induction of apoptosis by anti-Fas antibody at 6 hr (n=6); type: functional; how it was run: as §2
Caspase-6 = biological target: T4, Caspase-6 (Homo sapiens, UniProt P55212); experiment: Inhibitory concentration against Caspase-6
T4 sequence (P55212 whole entry): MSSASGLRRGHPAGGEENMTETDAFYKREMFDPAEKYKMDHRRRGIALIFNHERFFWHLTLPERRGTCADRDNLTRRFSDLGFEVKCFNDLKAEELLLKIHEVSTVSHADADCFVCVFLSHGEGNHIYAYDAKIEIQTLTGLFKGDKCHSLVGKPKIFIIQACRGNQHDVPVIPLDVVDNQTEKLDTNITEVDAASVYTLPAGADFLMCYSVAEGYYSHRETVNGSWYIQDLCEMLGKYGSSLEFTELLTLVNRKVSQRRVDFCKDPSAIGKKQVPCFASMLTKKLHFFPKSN

[16] = Inhibitory concentration against Cathepsin B; how it was run: as §1
Mus musculus [17] = experiment: Survival of mice with 0 mg/kg of compound treatment after induction of apoptosis by anti-Fas antibody at 3 days(n=6); type: functional; how it was run: as §2
Mus musculus [18] = experiment: Survival of mice with 0 mg/kg of compound treatment after induction of apoptosis by anti-Fas antibody at 24 hr (n=6); type: functional; how it was run: as §2
Mus musculus [19] = experiment: Survival of mice with 0 mg/kg of compound treatment after induction of apoptosis by anti-Fas antibody at 1 hr (n=6); type: functional; how it was run: as §2
Mus musculus [20] = experiment: Survival of mice with 0 mg/kg of compound treatment after induction of apoptosis by anti-Fas antibody at 3 hr (n=6); type: functional; how it was run: as §2
Mus musculus [21] = experiment: Survival of mice with 10 mg/kg of compound treatment after induction of apoptosis by anti-Fas antibody at 24 hr (n=6); type: functional; how it was run: as §2
Caspase-8 = Caspase-8 (Homo sapiens, UniProt Q14790); experiment: Inhibitory concentration against Caspase-8
Mus musculus [22] = experiment: Survival of mice with 0.25 mg/kg of compound treatment after induction of apoptosis by anti-Fas antibody at 3 hr (n=6); type: functional; how it was run: as §2
Mus musculus [23] = experiment: Survival of mice with 1 mg/kg of compound treatment after induction of apoptosis by anti-Fas antibody at 3 days(n=6); type: functional; settings: 72 h; how it was run: as §2
Caspase-7 = biological target: T5, Caspase-7 (Homo sapiens, UniProt P55210); experiment: Inhibitory concentration against Caspase-7
T5 sequence (P55210 whole entry): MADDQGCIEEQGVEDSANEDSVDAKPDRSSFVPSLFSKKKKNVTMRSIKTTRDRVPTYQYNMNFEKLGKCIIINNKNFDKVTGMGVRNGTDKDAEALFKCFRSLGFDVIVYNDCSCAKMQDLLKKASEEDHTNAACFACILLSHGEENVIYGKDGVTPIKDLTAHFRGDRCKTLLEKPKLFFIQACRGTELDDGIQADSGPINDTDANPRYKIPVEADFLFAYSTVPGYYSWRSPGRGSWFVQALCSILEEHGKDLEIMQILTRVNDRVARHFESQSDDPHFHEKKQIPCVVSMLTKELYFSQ

Chain of Caspase-8 (Q14790 217-374 limits assumed): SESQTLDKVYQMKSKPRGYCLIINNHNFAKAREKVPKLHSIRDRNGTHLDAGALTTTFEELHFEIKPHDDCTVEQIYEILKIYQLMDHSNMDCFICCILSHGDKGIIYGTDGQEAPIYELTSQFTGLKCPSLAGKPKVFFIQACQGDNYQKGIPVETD
Chain of Caspase-8 (Q14790 385-479 limits assumed): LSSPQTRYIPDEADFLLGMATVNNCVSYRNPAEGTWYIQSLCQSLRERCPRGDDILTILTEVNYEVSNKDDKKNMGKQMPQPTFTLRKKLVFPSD

Question: With C[C@H](OC(=O)Nc1ccccc1)C(=O)NC(CC(=O)O)C(=O)CF (some centres undefined) as the molecule, how does the Concentration (HeLa) read?
Answer: 1400 nM

Question: Which Concentration (HeLa) does the source give for CC(C)[C@H](OC(=O)Nc1ccccc1)C(=O)NC(CC(=O)O)C(=O)COC(=O)c1c(Cl)cccc1Cl (some centres undefined) here?
Answer: 1000 nM

Question: With CC(C)[C@H](OC(=O)Nc1ccccc1)C(=O)NC(CC(=O)O)C(=O)COc1cc(C(F)(F)F)nn1-c1ccccc1 (some centres undefined) as the molecule, how does the Concentration (HeLa) read?
Answer: 1100 nM

Question: For CC(C)[C@H](NC(=O)Oc1ccccc1)C(=O)NC(CC(=O)O)C(=O)CF (some centres undefined), which Concentration (HeLa) is on record?
Answer: 250 nM

Question: Which Concentration (HeLa) does the source give for CC(C)[C@H](OC(=O)Nc1ccc(Cl)cc1Cl)C(=O)NC(CC(=O)O)C(=O)CF (some centres undefined) here?
Answer: 100 nM

Question: What does the source list for CC(C)[C@H](OC(=O)Nc1ccccc1)C(=O)NC(CC(=O)O)C(=O)CF (some centres undefined)?
Answer: IC50 [1]: > 100000 nM; IC50 [2]: > 100000 nM; survival at 1 mg/kg (Mus musculus [3]): 50%; Survival (Mus musculus [4]): 0%; survival at 10 mg/kg (Mus musculus [5]): 100%; survival at 0.25 mg/kg (Mus musculus [6]): 100%; survival at 1 mg/kg (Mus musculus [7]): 100%; survival at 1 mg/kg (Mus musculus [8]): 100%; IC50 (Caspase-9): 30 nM; survival at 10 mg/kg (Mus musculus [9]): 83%; survival at 0.25 mg/kg (Mus musculus [10]): 0%; survival at 0.25 mg/kg (Mus musculus [11]): 0%; survival at 10 mg/kg (Mus musculus [12]): 100%; IC50 (Caspase-3): 17 nM; survival at 10 mg/kg (Mus musculus [13]): 100%; IC50 [14]: 12 nM; survival at 0.25 mg/kg (Mus musculus [15]): 0%; IC50 (Caspase-6): 50 nM; IC50 [16]: > 100000 nM; Survival (Mus musculus [17]): 0%; Survival (Mus musculus [18]): 0%; Survival (Mus musculus [19]): 0%; Survival (Mus musculus [20]): 0%; survival at 10 mg/kg (Mus musculus [21]): 83%; Concentration (HeLa): 200 nM; IC50 (Caspase-8): 17 nM; survival at 0.25 mg/kg (Mus musculus [22]): 100%; survival at 1 mg/kg (Mus musculus [23]): 0%; IC50 (Caspase-7): 11 nM
